# Assay results published in ChEMBL document CHEMBL1125798, “Synthesis and biological activity of a series of diaryl-substituted alpha-cyano-beta-hydroxypropenamides, a new class of anthelmintic agents” (1991).
# Legend:
# Assay type in all cases: functional
# Rodentolepis nana [1] = experiment: The compound was tested for anthelmintic activity against mice, infected with parasite Hymenolepis nana at a dose of 125(ppm in feed)
# Summary of the method: (§1)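 Compound was given in feed ad libitum from 24 h postinfection for 18 days, four mice per group. On day 19, N. dubius were counted in the duodenum and H. nana in the ileum. Result is % reduction of mean worm burden vs untreated control; ≤25% was recorded as 0.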
# Rodentolepis nana [2] = experiment: The compound was tested for anthelmintic activity against mice, infected with parasite Hymenolepis nana at a dose of 62(ppm in feed); summary of the method: as §1
# [3] = tested on: Heligmosomoides polygyrus; experiment: Anthelmintic activity against mice, infected with parasite Nematospiroides dubius, at a dose of 125(ppm in feed); summary of the method: as §1
# [4] = tested on: Heligmosomoides polygyrus; experiment: Anthelmintic activity against mice, infected with parasite Nematospiroides dubius, at a dose of 62(ppm in feed); summary of the method: as §1
# Rodentolepis nana [5] = experiment: The compound was tested for anthelmintic activity against mice, infected with parasite Hymenolepis nana at a dose of 250(ppm in feed); summary of the method: as §1
# Rodentolepis nana [6] = experiment: Anthelmintic activity against mice infected with parasite Hymenolepis nana at a dose of 125 ppm (in feed); summary of the method: as §1
# [7] = tested on: Heligmosomoides polygyrus; experiment: Anthelmintic activity against mice, infected with parasite Nematospiroides dubius, at a dose of 125 (ppm in feed); summary of the method: as §1
# [8] = tested on: Heligmosomoides polygyrus; experiment: Anthelmintic activity against mice, infected with parasite Nematospiroides dubius, at a dose of 250 pm in feed); summary of the method: as §1
# Rodentolepis nana [9] = experiment: The compound was tested for anthelmintic activity against mice, infected with parasite Hymenolepis nana at a dose of 1000(ppm in feed); summary of the method: as §1
# [10] = tested on: Heligmosomoides polygyrus; experiment: Anthelmintic activity against mice, infected with parasite Nematospiroides dubius, at a dose of 1000(ppm in feed); summary of the method: as §1
# Rodentolepis nana [11] = experiment: The compound was tested for anthelmintic activity against mice, infected with parasite Hymenolepis nana at a dose of 875(ppm in feed); summary of the method: as §1
# [12] = tested on: Heligmosomoides polygyrus; experiment: Anthelmintic activity against mice, infected with parasite Nematospiroides dubius, at a dose of 875(ppm in feed); summary of the method: as §1
# Ascaris suum [13] = experiment: Effect on incorporation of [32Pi] by isolated Ascaris suum mitochondria at a concentration of 0 uM
# Summary of the method: (§2)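 Body-wall muscle mitochondria from adult A. suum (4-5 mg protein) were preincubated for 5 min at 30 °C, pH 7.4, with inhibitor in 170 mM mannitol, 50 mM sucrose, 10 mM 32Pi-phosphate, 1 mM MgCl2, 0.4 mM ADP and 0.1 unit hexokinase. Reaction was started with 10 mM malate and stopped after 15 min with perchloric acid. 32P-organic phosphate and succinate were measured in extracts; duplicate runs.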
# Ascaris suum [14] = experiment: Effect on incorporation of [32Pi] by isolated Ascaris suum mitochondria at a concentration of 10 uM; summary of the method: as §2
# Ascaris suum [15] = experiment: Effect on incorporation of [32Pi] by isolated Ascaris suum mitochondria at a concentration of 25 uM; summary of the method: as §2
# Ascaris suum [16] = experiment: Effect on incorporation of [32Pi] by isolated Ascaris suum mitochondria at a concentration of 3 uM; summary of the method: as §2
# Ascaris suum [17] = experiment: Effect on incorporation of [32Pi] by isolated Ascaris suum mitochondria at a concentration of 50 uM.; summary of the method: as §2
# Ascaris suum [18] = experiment: Effect on succinate formation by isolated Ascaris suum mitochondria at a concentration of 0 uM; summary of the method: as §2
# Ascaris suum [19] = experiment: Effect on succinate formation by isolated Ascaris suum mitochondria at a concentration of 10 uM; summary of the method: as §2
# Ascaris suum [20] = experiment: Effect on succinate formation by isolated Ascaris suum mitochondria at a concentration of 25 uM; summary of the method: as §2
# Ascaris suum [21] = experiment: Effect on succinate formation by isolated Ascaris suum mitochondria at a concentration of 3 uM; summary of the method: as §2
# Ascaris suum [22] = experiment: Effect on succinate formation by isolated Ascaris suum mitochondria at a concentration of 50 uM; summary of the method: as §2
# Rodentolepis nana [23] = experiment: The compound was tested for anthelmintic activity against mice, infected with parasite Hymenolepis nana at a dose of 31(ppm in feed); summary of the method: as §1
# Rodentolepis nana [24] = experiment: Anthelmintic activity against mice infected with parasite Hymenolepis nana at a dose of 62(ppm in feed).; summary of the method: as §1
# [25] = tested on: Heligmosomoides polygyrus; experiment: Anthelmintic activity against mice, infected with parasite Nematospiroides dubius, at a dose of 31(ppm in feed); summary of the method: as §1
# [26] = tested on: Heligmosomoides polygyrus; experiment: Anthelmintic activity against mice infected with parasite Nematospiroides dubius, at a dose of 62(ppm in feed).; summary of the method: as §1
# Ovis aries [27] = experiment: Anthelmintic activity against sheep, infected with Haemonchus contortus, at a dose of 20 mg/kg.
# Summary of the method: (§3)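 Merino ewes and wethers (12-15 months, 25-35 kg) received L3 intraruminally on day 0. Susceptible strains: H. contortus 6000, O. circumcincta 8000, T. colubriformis 8000. Benzimidazole-resistant strains: 8000, 9000, 9000. Animals were allocated by day-27 fecal egg count (n = 4-7) and given a single intraruminal dose in 0.5% carboxymethylcellulose saline. Adult worms in abomasum and small intestine were counted on day 35. Result is mean % reduction vs untreated controls.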
# Ovis aries [28] = experiment: Anthelmintic activity against sheep, infected with Haemonchus contortus, at a dose of 30 mg/kg.; summary of the method: as §3
# Ovis aries [29] = experiment: Anthelmintic activity against sheep, infected with Ostertagia circumcincta, at a dose of 20 mg/kg.; summary of the method: as §3
# Ovis aries [30] = experiment: Anthelmintic activity against sheep, infected with Ostertagia circumcincta, at a dose of 30 mg/kg.; summary of the method: as §3
# Ovis aries [31] = experiment: Anthelmintic activity against sheep, infected with Trichostrongylus colubriformis, at a dose of 20 mg/kg.; summary of the method: as §3
# Ovis aries [32] = experiment: Anthelmintic activity against sheep, infected with Trichostrongylus colubriformis, at a dose of 30 mg/kg.; summary of the method: as §3
# Rodentolepis nana [33] = experiment: The compound was tested for anthelmintic activity against mice, infected with parasite Hymenolepis nana at a dose of 31 p.p.m. in feed; summary of the method: as §1
# Rodentolepis nana [34] = experiment: The compound was tested for anthelmintic activity against mice, infected with parasite Hymenolepis nana at a dose of 125 p.p.m. in feed; summary of the method: as §1
# [35] = tested on: Heligmosomoides polygyrus; experiment: Anthelmintic activity against mice, infected with parasite Nematospiroides dubius, at a dose of 125 ppm in feed; summary of the method: as §1
# [36] = tested on: Heligmosomoides polygyrus; experiment: Anthelmintic activity against mice, infected with parasite Nematospiroides dubius, at a dose of 31 p.p.m. in feed; summary of the method: as §1
structure (smiles),measurement,setting,value
N#C/C(C(=O)Nc1ccc(C(F)(F)F)cc1)=C(/O)c1ccc(Br)cc1,Reduction,Rodentolepis nana [1],100%
same,Reduction,Rodentolepis nana [2],92%
same,Reduction,[3],99%
same,Reduction,[4],45%
N#C/C(C(=O)Nc1ccc([N+](=O)[O-])cc1)=C(/O)c1ccc(C(F)(F)F)cc1,Reduction,Rodentolepis nana [5],100%
same,Reduction,Rodentolepis nana [6],0%
same,Reduction,[7],50%
same,Reduction,[8],100%
N#C/C(C(=O)Nc1ccccc1)=C(/O)c1ccccc1,Reduction,Rodentolepis nana [9],0%
same,Reduction,[10],0%
N#C/C(C(=O)Nc1ccc(C(F)(F)F)cc1)=C(/O)c1ccccc1,Reduction,Rodentolepis nana [11],0%
same,Reduction,[12],0%
N#C/C(C(=O)Nc1ccc(C(F)(F)F)cc1)=C(/O)c1ccc(C(F)(F)F)cc1,EC,Ascaris suum [13],0.39 uM 15min-1 mg-1
same,EC,Ascaris suum [14],0.28 uM 15min-1 mg-1
same,EC,Ascaris suum [15],0.15 uM 15min-1 mg-1
same,EC,Ascaris suum [16],0.35 uM 15min-1 mg-1
same,EC,Ascaris suum [17],0.05 uM 15min-1 mg-1
same,EC,Ascaris suum [18],0.48 uM 15min-1 mg-1
same,EC,Ascaris suum [19],0.75 uM 15min-1 mg-1
same,EC,Ascaris suum [20],0.86 uM 15min-1 mg-1
same,EC,Ascaris suum [21],0.63 uM 15min-1 mg-1
same,EC,Ascaris suum [22],1.17 uM 15min-1 mg-1
same,Reduction,Rodentolepis nana [23],0%
same,Reduction,Rodentolepis nana [24],0%
same,Reduction,[25],76%
same,Reduction,[26],100%
same,Reduction,Ovis aries [27],100%
same,Reduction,Ovis aries [28],100%
same,Reduction,Ovis aries [29],66%
same,Reduction,Ovis aries [30],0%
same,Reduction,Ovis aries [31],0%
same,Reduction,Ovis aries [32],0%
COC(=O)Nc1nc2cc([S+]([O-])c3ccccc3)ccc2[nH]1 (stereo unspecified) [OXFENDAZOLE],Reduction,Rodentolepis nana [33],0%
same,Reduction,Rodentolepis nana [34],100%
same,Reduction,[35],100%
same,Reduction,[36],100%
